Data as given in ChEMBL document CHEMBL5055621, “Synthesis and Characterization of the Novel Rodent-Active and CNS-Penetrant P2X7 Receptor Antagonist Lu AF27139” (J Med Chem, 2021).
pIC50: −log10 of the molar value. Values after ≈ are worked out from the molar mass of the structure shown.

Legend:
[1] = Metabolic stability in human hepatocytes assessed as intrinsic clearance at 1 uM measured after 2 hrs; type: ADME, cell-based, Hepatocyte; details: read-out: CLH (converted)
[2] = molecular target: T1, Cytochrome P450 1A2 (Homo sapiens, UniProt P05177); assay: Time dependent inhibition of CYP1A2 (unknown origin) upto 25 uM; type: ADME
T1 sequence (P05177 whole entry): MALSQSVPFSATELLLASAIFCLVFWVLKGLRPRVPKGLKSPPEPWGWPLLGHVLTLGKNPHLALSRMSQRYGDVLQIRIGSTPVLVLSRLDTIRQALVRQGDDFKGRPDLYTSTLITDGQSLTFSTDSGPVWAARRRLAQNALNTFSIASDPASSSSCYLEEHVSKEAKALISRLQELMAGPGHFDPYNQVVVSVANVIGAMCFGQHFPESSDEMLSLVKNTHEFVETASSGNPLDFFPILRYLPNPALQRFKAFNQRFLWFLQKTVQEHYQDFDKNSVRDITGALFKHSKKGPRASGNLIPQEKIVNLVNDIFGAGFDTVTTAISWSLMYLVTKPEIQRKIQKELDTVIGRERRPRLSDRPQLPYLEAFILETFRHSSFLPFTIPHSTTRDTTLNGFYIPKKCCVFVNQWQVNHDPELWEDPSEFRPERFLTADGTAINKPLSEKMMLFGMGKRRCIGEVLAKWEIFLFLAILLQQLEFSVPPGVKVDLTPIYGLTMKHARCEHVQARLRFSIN

[3] = Induction of CYP3A4 mRNA expression in human primary hepatocytes at 10 uM; type: ADME, cell-based, Hepatocyte
Method in brief: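 Human hepatocytes were exposed to 10 μM compound. CYP3A4 mRNA was measured as the relative increase, with rifampin at 10 μM as reference inducer.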

[4] = Free plasma concentration in rat at 30 mg/kg, po after 2 hrs by ex vivo equilibrium dialysis; type: ADME, organism-based
Method in brief: (§1)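 Male Sprague–Dawley rats were dosed orally at 1–100 mg/kg, and total plasma concentration was measured at 1 and 2 h. This was multiplied by fraction unbound from ex vivo equilibrium dialysis; mean ± SEM, n = 3 animals.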

[5] = AUC (0 to 8 hrs) in female mouse at 100 mg/kg, po administered as single dose; details: in vivo
[6] = molecular target: Cytochrome P450 2D6 (Homo sapiens, UniProt P10635); assay: Inhibition of CYP2D6 (unknown origin) upto 25 uM; type: ADME
Sequence of Cytochrome P450 2D6 (P10635 whole entry): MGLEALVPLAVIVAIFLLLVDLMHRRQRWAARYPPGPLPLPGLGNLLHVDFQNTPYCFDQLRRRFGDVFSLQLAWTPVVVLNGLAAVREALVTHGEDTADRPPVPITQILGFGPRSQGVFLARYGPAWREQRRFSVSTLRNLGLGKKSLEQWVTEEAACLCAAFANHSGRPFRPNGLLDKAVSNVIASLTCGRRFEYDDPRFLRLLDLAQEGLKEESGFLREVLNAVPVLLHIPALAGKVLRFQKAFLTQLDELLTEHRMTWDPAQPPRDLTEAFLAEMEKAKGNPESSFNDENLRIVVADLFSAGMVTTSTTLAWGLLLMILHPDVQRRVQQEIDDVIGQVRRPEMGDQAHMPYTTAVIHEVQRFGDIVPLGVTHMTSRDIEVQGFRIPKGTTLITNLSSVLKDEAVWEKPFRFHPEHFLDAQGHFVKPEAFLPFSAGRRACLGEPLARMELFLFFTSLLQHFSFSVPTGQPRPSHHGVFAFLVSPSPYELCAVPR

[7] = Cmax in male rat at 3 mg/kg, po after 7 days; type: ADME, organism-based; set-up: dose 3 mg/kg, time 7 day, route po; details: in vivo
[8] = Tmax in female mouse at 100 mg/kg, po after 14 days; details: in vivo
[9] = Reduction in LPS/BzATP-induced IL-1beta release in icv dosed C57BL/6NCrl mouse frontal cortex assessed as minimal effective dose pretreated 1 hr before BzATP stimulus; type: functional; details: read-out: MED
Method in brief: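 Rats and mice with frontal cortex microdialysis probes and a lateral ventricle cannula received icv LPS (rat 3 μg/5 μL; mouse 0.1 μg/3 μL), and 1 h later oral compound in 20% HP-β-cyclodextrin. BzATP icv (rat 50 μg; mouse 5 μg) followed 1 h later.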

[10] = AUC (0 to 8 hr) in male rat at 3 mg/kg, po after 7 days; type: ADME, organism-based; set-up: dose 3 mg/kg, time 7 day, route po; details: in vivo
Method in brief: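 Oral dosing in male Sprague-Dawley rats (150−200 g, 7-day acclimation, standard housing) in a 7-day exploratory toxicology study.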

[11] = Free plasma concentration in rat at 3 mg/kg, po after 1 hr by ex vivo equilibrium dialysis; type: ADME, organism-based; method in brief: as §1
[12] = Free plasma concentration in rat at 10 mg/kg, po after 1 hr by ex vivo equilibrium dialysis; type: ADME, organism-based; method in brief: as §1
[13] = Inhibition of BzATP-induced current in rat primary microglia cells measured after repeated BzATP treatment at -60 mV at 30 nM by whole cell patch clamp assay relative to control; type: functional
Method in brief: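 Rat primary microglia were whole-cell patch-clamped at −60 mV (external pH 7.4 with 1.8 mM CaCl2; CsCl/EGTA internal pH 7.2). Currents came from 10 s applications of 300 μM BzATP, applied repeatedly. Compound was applied by gravity via capillary for 60 s, and inhibition was taken relative to the control response.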

[14] = Tmax in rat at 2 mg/kg, po; type: ADME, organism-based; details: in vivo
Method in brief: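 Rats received 1 mg/kg iv or 2 mg/kg po. The plasma concentration–time profile was analysed by a noncompartmental model to give half-life, Cmax, Tmax and absolute oral bioavailability.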

[15] = molecular target: T2, P2X purinoceptor 7 (Rattus norvegicus, UniProt Q64663); assay: Antagonist activity at rat P2X7 receptor expressed in HEK293 cells assessed as inhibition of BzATP-induced current at -60 mV by whole cell QPatch electrophysiology; type: cell-based
T2 sequence (Q64663 whole entry): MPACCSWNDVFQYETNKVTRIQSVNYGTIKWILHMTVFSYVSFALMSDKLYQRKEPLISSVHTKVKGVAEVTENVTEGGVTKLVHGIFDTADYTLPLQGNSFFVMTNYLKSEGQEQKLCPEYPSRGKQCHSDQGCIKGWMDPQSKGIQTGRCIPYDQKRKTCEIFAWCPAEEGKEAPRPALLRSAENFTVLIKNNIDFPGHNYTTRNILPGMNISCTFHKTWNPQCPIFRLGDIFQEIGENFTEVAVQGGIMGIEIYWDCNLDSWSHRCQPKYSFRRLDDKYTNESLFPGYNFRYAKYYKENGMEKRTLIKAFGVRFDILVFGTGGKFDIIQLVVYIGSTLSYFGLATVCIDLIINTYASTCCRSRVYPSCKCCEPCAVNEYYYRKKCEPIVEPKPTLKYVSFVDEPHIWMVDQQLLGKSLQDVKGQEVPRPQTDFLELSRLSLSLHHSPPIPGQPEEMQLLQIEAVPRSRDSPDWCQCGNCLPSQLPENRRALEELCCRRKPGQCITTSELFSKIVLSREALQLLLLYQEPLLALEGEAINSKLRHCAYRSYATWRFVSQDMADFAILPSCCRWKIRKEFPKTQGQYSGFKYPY
Method in brief: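 QPatch automated whole-cell recording was done on rat P2X7-HEK293 cells held at −60 mV. External solution contained 0.1 mM MgCl2 and 0.3 mM CaCl2 (pH 7.4); the CsCl/EGTA internal was pH 7.2.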

[16] = Thermodynamic solubility of the compound by shake flask HPLC method; type: physicochemical; details: read-out: Therm_solubility
Method in brief: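 Thermodynamic solubility was measured by shake flask with HPLC quantification.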

[17] = Metabolic stability in rat hepatocytes assessed as intrinsic clearance at 1 uM measured after 2 hrs; type: ADME, cell-based, Hepatocyte; details: read-out: CLH (converted)
[18] = Tmax in male rat at 3 mg/kg, po after 7 days; type: ADME, organism-based; details: in vivo, time 7 day
[19] = tested on: Rattus norvegicus; assay: Toxicity in Sprague-Dawley rat assessed as histological changes up to 150 mg/kg, po by 7 days exploratory toxicology study; type: organism-based; details: in vivo, 168 h, time 7 day
Method in brief: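 Exploratory 7-day repeat oral toxicity study in male and female rats at doses from 3 up to 150 mg/kg po. Endpoints were macroscopic pathology, histology and hematology.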

CLint scaled at 1 µM [1]: 14.2 mL/min/kg | TDI [2]: Not Active | Activity [3]: 26.9% | Cp(f) [4]: 556 nM | AUC(0-t) at 8 h [5]: 399 µM·h | inhibition (INH) [6]: Not Active | Cmax [7]: 4640 nM | Tmax [8]: 1 h | AUC at 168 h [10]: 7.16 µM·h | Cp(f) [11]: 71.2 nM | Cp(f) [12]: 381 nM | Tmax [14]: 0.58 h | pIC50 [15]: 7.18 | solubility thermodynamic [16]: 16 µg/mL (≈ 32.1 µM) | CLint scaled at 1 µM [17]: 80 mL/min/kg | Tmax [18]: 1 h
Compound: O=C(NC[C@H](c1ccc(Cl)cc1)N1CCOCC1)c1sc(-c2ncccn2)nc1C(F)(F)F
minimal effective dose [9]: 10 mg/kg | inhibition at 0.03 µM [13]: 67% | Activity [19]: Non-Toxic
